Test system: Fibroblast
Assay: Multiplex assay against human fibroblast
Type: toxicity, cell-based
Procedure, shortened: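 Four dyes were applied at seeding to live cells: Hoechst33342, BioTracker Green Microtubule Cytoskeleton Dye, MitoTracker Red and Annexin V Alexa Fluor 680. Imaging after compound addition used a CQ1 microscope at 37°C and 5% CO2. CellPathfinder machine-learning gating then sorted cells into Hoechst high-intensity objects or normal cells, normal cells into healthy, pyknosed or fragmented nuclei, and pyknosed cells into mitotic or apoptotic, with tubulin, mitochondrial-mass and membrane-permeability phenotypes given as per cents of healthy-nucleus cells.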

[1] = 12 h, 1 µM, compound concentration 1 uM, replicate 1
[2] = 12 h, 1 µM, compound concentration 1 uM, replicate 2
[3] = 12 h, 10 µM, compound concentration 10 uM, replicate 1
[4] = 12 h, 10 µM, compound concentration 10 uM, replicate 2
[5] = 24 h, 1 µM, compound concentration 1 uM, replicate 1
[6] = 24 h, 1 µM, compound concentration 1 uM, replicate 2
[7] = 24 h, 10 µM, compound concentration 10 uM, replicate 1
[8] = 24 h, 10 µM, compound concentration 10 uM, replicate 2

SMILES: Cc1nc(N2CC[C@H](O)C2)ncc1-c1cc(C(F)(F)F)cc2[nH]ncc12
- Population Apoptotic (%) [1]: 70%
- Population Fragmented Nuclei (%) [1]: 32%
- Population Healthy Nuclei (%) [1]: 49%
- Population Hoechst High Intensity Objects (%) [1]: 12%
- Population Membrane Permeable-Phenotype (%) [1]: 10%
- Population Mitochondria Different-Phenotype (%) [1]: 6%
- Population Mitotic Cells (%) [1]: 29%
- Population Normal (%) [1]: 87%
- Population Pyknosed Nuclei (%) [1]: 18%
- Population Tubulin-Different-Phenotype (%) [1]: 7%
- Total Cell Count [1]: 193
- Population Apoptotic (%) [2]: 20%
- Population Fragmented Nuclei (%) [2]: 42%
- Population Healthy Nuclei (%) [2]: 33%
- Population Hoechst High Intensity Objects (%) [2]: 40%
- Population Membrane Permeable-Phenotype (%) [2]: 28%
- Population Mitochondria Different-Phenotype (%) [2]: 28%
- Population Mitotic Cells (%) [2]: 80%
- Population Normal (%) [2]: 60%
- Population Pyknosed Nuclei (%) [2]: 23%
- Population Tubulin-Different-Phenotype (%) [2]: 50%
- Total Cell Count [2]: 70
- Population Apoptotic (%) [3]: 66%
- Population Fragmented Nuclei (%) [3]: 24%
- Population Healthy Nuclei (%) [3]: 61%
- Population Hoechst High Intensity Objects (%) [3]: 15%
- Population Membrane Permeable-Phenotype (%) [3]: 3%
- Population Mitochondria Different-Phenotype (%) [3]: 7%
- Population Mitotic Cells (%) [3]: 33%
- Population Normal (%) [3]: 84%
- Population Pyknosed Nuclei (%) [3]: 14%
- Population Tubulin-Different-Phenotype (%) [3]: 4%
- Total Cell Count [3]: 218
- Population Apoptotic (%) [4]: 50%
- Population Fragmented Nuclei (%) [4]: 68%
- Population Healthy Nuclei (%) [4]: 21%
- Population Hoechst High Intensity Objects (%) [4]: 22%
- Population Membrane Permeable-Phenotype (%) [4]: 15%
- Population Mitochondria Different-Phenotype (%) [4]: 15%
- Population Mitotic Cells (%) [4]: 50%
- Population Normal (%) [4]: 77%
- Population Pyknosed Nuclei (%) [4]: 9%
- Population Tubulin-Different-Phenotype (%) [4]: 15%
- Total Cell Count [4]: 79
- Population Apoptotic (%) [5]: 48%
- Population Fragmented Nuclei (%) [5]: 29%
- Population Healthy Nuclei (%) [5]: 47%
- Population Hoechst High Intensity Objects (%) [5]: 12%
- Population Membrane Permeable-Phenotype (%) [5]: 9%
- Population Mitochondria Different-Phenotype (%) [5]: 9%
- Population Mitotic Cells (%) [5]: 51%
- Population Normal (%) [5]: 87%
- Population Pyknosed Nuclei (%) [5]: 22%
- Population Tubulin-Different-Phenotype (%) [5]: 12%
- Total Cell Count [5]: 183
- Population Apoptotic (%) [6]: 60%
- Population Fragmented Nuclei (%) [6]: 45%
- Population Healthy Nuclei (%) [6]: 30%
- Population Hoechst High Intensity Objects (%) [6]: 35%
- Population Membrane Permeable-Phenotype (%) [6]: 30%
- Population Mitochondria Different-Phenotype (%) [6]: 7%
- Population Mitotic Cells (%) [6]: 40%
- Population Normal (%) [6]: 64%
- Population Pyknosed Nuclei (%) [6]: 23%
- Population Tubulin-Different-Phenotype (%) [6]: 23%
- Total Cell Count [6]: 65
- Population Apoptotic (%) [7]: 65%
- Population Fragmented Nuclei (%) [7]: 22%
- Population Healthy Nuclei (%) [7]: 63%
- Population Hoechst High Intensity Objects (%) [7]: 15%
- Population Membrane Permeable-Phenotype (%) [7]: 7%
- Population Mitochondria Different-Phenotype (%) [7]: 3%
- Population Mitotic Cells (%) [7]: 34%
- Population Normal (%) [7]: 84%
- Population Pyknosed Nuclei (%) [7]: 14%
- Population Tubulin-Different-Phenotype (%) [7]: 3%
- Total Cell Count [7]: 239
- Population Apoptotic (%) [8]: 83%
- Population Fragmented Nuclei (%) [8]: 67%
- Population Healthy Nuclei (%) [8]: 22%
- Population Hoechst High Intensity Objects (%) [8]: 24%
- Population Membrane Permeable-Phenotype (%) [8]: 38%
- Population Mitochondria Different-Phenotype (%) [8]: 30%
- Population Mitotic Cells (%) [8]: 16%
- Population Normal (%) [8]: 75%
- Population Pyknosed Nuclei (%) [8]: 10%
- Population Tubulin-Different-Phenotype (%) [8]: 46%
- Total Cell Count [8]: 77
